TRPC4 inh – TRPC4 (mouse) channel inhibition. Q9QUQ5. HEK293 TRPC4beta/mu-opioid, DAMGO-evoked Fluo4 calcium flux; stronger effect = lower value. B-score at 10 µM. 300,000 compounds, 0.39% hits. AID 2247;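 active = B-score over 3 SD under the library average, no early fluorescence shift, positive overall ratio signal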
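Assay system: HEK293 cells with stable TRPC4beta plus mu-opioid receptor expression. Dosing: single dose. Measured by: Fluo4 Ca2+ flux fluorescence. Also added: DAMGO in two steps, submaximal then maximal. Read-out: B score from integrated Fluo4 fluorescence ratio.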
TRPC4 agonist – TRPC4 (mouse) channel activation. HEK293 TRPC4beta/mu-opioid, Fluo4 calcium fluorescence; stronger effect = higher value. 310,000 compounds, 0.49% hits. Q9QUQ5. AID 2237. B-score at 10 µM;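 active = B-score above 5 SD of library B-scores, and initial fluorescence ratio not above library mean plus 5 SD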;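 note: positive B-score marks a calcium rise read as TRPC4 activation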
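System: HEK293 cells stably co-expressing mouse TRPC4beta and mu-opioid receptor; Schedule: Fluo4 dye loading 45 min at room temperature, 110 s recording; Detection: Fluo4 fluorescence, kinetic; Evaluation: B-scored integrated calcium fluorescence ratio; Controls: buffer (low) and maximal DAMGO (high).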
TRPC6 inh – mouse TRPC6 channel inhibition; Q61143; HEK293-TRPC6, membrane potential dye, ACh-evoked depolarization; stronger effect = lower value; B-score at 10 µM; 310,000 compounds, 1.1% hits; AID 2553;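 active = B-score under library mean minus 3 SD, initial fluorescence not abnormally high, positive integrated signal ratio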;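 note: B-score derived from integrated fluorescence ratio over the kinetic read; more negative B-score means stronger inhibition of depolarization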
Target sequence (Q61143 whole entry, looked up): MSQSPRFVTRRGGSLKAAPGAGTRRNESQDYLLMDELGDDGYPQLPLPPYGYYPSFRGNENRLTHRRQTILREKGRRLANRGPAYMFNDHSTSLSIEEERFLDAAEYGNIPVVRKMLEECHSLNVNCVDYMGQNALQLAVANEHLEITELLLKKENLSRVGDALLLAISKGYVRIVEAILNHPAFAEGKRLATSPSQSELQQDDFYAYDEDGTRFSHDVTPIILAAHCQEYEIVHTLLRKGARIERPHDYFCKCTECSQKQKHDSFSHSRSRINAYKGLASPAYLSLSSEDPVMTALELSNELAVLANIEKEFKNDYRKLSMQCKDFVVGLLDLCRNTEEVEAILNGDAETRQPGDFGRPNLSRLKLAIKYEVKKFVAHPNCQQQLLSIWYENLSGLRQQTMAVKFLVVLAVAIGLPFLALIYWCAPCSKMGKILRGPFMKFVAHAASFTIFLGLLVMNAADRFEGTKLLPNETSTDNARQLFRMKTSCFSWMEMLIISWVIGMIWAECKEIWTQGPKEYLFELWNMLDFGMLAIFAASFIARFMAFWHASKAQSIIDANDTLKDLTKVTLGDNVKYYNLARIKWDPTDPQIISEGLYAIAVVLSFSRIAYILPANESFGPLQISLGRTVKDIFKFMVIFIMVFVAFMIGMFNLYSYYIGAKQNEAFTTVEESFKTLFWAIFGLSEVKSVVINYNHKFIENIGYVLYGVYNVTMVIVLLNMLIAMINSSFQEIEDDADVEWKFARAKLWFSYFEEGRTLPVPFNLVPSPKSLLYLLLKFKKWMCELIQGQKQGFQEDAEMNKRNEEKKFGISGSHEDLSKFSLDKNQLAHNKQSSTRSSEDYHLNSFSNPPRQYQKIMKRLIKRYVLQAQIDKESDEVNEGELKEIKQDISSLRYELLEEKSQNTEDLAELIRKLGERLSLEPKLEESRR
TRPC6 activator – activates the mouse TRPC6 cation channel; Q61143; HEK293-TRPC6 membrane potential dye fluorescence; stronger effect = higher value; B-score at 10 µM; 310,000 compounds, 0.13% hits; AID 2550;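 active = B-score of the integrated fluorescence ratio above library mean plus 3 SD, and starting fluorescence ratio within library mean plus 5 SD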;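 note: higher score means more depolarization so channel activation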
TRPC4 potent – TRPC4 (mouse) allosteric potentiation. Q9QUQ5. HEK293 TRPC4beta/mu-opioid, DAMGO EC20, Fluo-4 Ca2+ flux; stronger effect = higher value. B-score at 10 µM. 310,000 compounds, 0.42% hits. AID 2227;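 active = B-score of calcium response area above 5 SD of library B-scores, with initial fluorescence ratio within 5 SD of library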;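 note: B-score of integrated fluorescence ratio over time as area under calcium response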
TRPC4 spec 2 – mouse TRPC4 off-target activity of TRPC6 inhibitors, second screen; shares compounds with TRPC6 inh; HEK293 TRPC4/MOR, membrane potential dye fluorescence; channel activated by saturating DAMGO dose; inhibition, % at 10 µM; 920 compounds, 42% hits; AID 2776;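 active = compounds whose fluorescence signal differed from control wells by over 3 SD, either direction, in both duplicate plates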
TRPC4 spec – tests whether TRPC6 inhibitors also affect mouse TRPC4; AID 2777; HEK293 TRPC4/mu-opioid, membrane potential fluorescence; activity change, negative = inhibition, % at 10 µM; shares compounds with TRPC6 inh; 920 compounds, 61% hits;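 active = rise or fall in signal beyond 3 SD of buffer-only wells in both replicate plates, either sign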;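 note: integrated kinetic ratio of fluorescence range over baseline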
HEK293 MPD ctr 2-1 – parental HEK293 nonspecific activity of TRPC6 inhibitors, second screen. 920 compounds, 31% hits. signal change vs control, % at 10 µM. parental HEK293 membrane potential dye fluorescence; maximal acetylcholine challenge after compound addition. shares compounds with TRPC6 inh;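 active = membrane potential signal moving either way by over 3 SD of the maximum-effect control, in both duplicate plates, meaning non-specific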
HEK293 MPD ctr-1 – counter-screen for TRPC6 inhibitors: effect in parental HEK293 cells. shares compounds with TRPC6 inh. parental HEK293 membrane potential dye fluorescence. membrane potential signal change, % at 10 µM. 920 compounds, 60% hits;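 active = membrane potential signal shifting up or down by more than 3 SD of buffer-only wells, on both duplicate plates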
HEK293 MPD ctr-2 – counter-screen for TRPC6 modulators: effect in parental HEK293 cells; shares compounds with TRPC6 inh; membrane potential dye fluorescence; membrane potential signal change, % at 10 µM; 2,400 compounds, 51% hits; AID 488924;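 active = membrane potential signal moves up or down beyond 5 SD from buffer-only wells, on both duplicate plates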
HEK293 MPD ctr 2-2 – second counter-screen for TRPC6 modulators: effect in parental HEK293 cells; shares compounds with TRPC6 inh; membrane potential dye fluorescence; after compound, maximal acetylcholine stimulation; inhibition, % at 10 µM; 2,400 compounds, 14% hits; AID 488926;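 active = membrane potential signal drops by more than 5 SD from the mean control signal, in both duplicate plates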;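 note: plate controls were acetylcholine ECmax control wells for no effect and buffer only wells for full effect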
TRPC4/MOR mod – tests whether TRPC6 modulators also affect mouse TRPC4; percent change from control (negative = decrease, positive = increase), % at 10 µM; HEK293 TRPC4/mu-opioid, membrane potential fluorescence; shares compounds with TRPC6 inh; 2,400 compounds, 69% hits;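 active = membrane potential signal moved up or down beyond 5 SD of buffer control wells, in both duplicate plates, actives on both sides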;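 note: plate controls were assay buffer wells for no effect and DAMGO maximal-effect wells for full effect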
TRPC4/MOR inh 2 – mouse TRPC4 off-target activity of TRPC6 modulators, second screen; shares compounds with TRPC6 inh; HEK293 TRPC4/mu-opioid, membrane potential dye fluorescence; stimulated with maximal-effect DAMGO; inhibition, % at 10 µM; 2,400 compounds, 55% hits; AID 488928;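 active = drop in membrane potential signal beyond 5 SD of the control wells in both duplicate plates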;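 note: TRPC4 counter screen for TRPC6 hits run under conditions tuned for TRPC6 not TRPC4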
TRPC6 block conf – mouse TRPC6 inhibitor confirmation; AID 488960; 3,300 compounds, 43% hits; inhibition, % at 10 µM; shares compounds with TRPC6 inh; HEK293-TRPC6, membrane potential dye, ACh-evoked depolarization;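 active = fluorescence ratio falls more than 5 SD below the full-stimulation control mean, in both duplicate runs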;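 note: integrated fluorescence ratio of peak minus minimum over baseline after agonist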
TRPC6 act conf – confirmation of mouse TRPC6 activators | shares compounds with TRPC6 inh | HEK293-TRPC6 membrane potential dye fluorescence, FDSS | activation, % at 10 µM | 2,800 compounds, 11% hits | AID 488961;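 active = ratio signal rise beyond 5 SD above unstimulated control wells' mean, seen in both duplicate runs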;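 note: plate controls were buffer EC0 wells for no effect and acetylcholine ECmax response for full effect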
* marks the source's active call; other numbers are inactive results; i = inactive; · = not tested or not shown. This is a sample that favours compounds with a hit; in the whole collection about 2.3% have one here.

SMILES	TRPC4 inh	TRPC4 agonist	TRPC6 inh	TRPC6 activator	TRPC4 potent	HEK293 MPD ctr-2	HEK293 MPD ctr 2-2	TRPC4/MOR mod	TRPC4/MOR inh 2	TRPC6 block conf	others
c1ccc(COc2ccccc2CNC23CC4CC(CC(C4)C2)C3)cc1	i	i	-6.3*	25*	i	922%*	i	196%*	73%*	65%*	TRPC6 act conf=266%*
CC(C)C[C@H](NC(=O)OC(C)(C)C)C(=O)N[C@@H](CO)[C@H](O)[C@@H]1C[C@@H]1C(=O)NC1CCCCC1	i	i	i	i	i	·	·	·	·	·
COc1ccc(C(=O)CCc2ccccc2)cc1	i	i	i	i	i	·	·	·	·	·
COc1ccc(C2SCCN2C(=S)Nc2cccc(C(F)(F)F)c2)cc1 (stereo not given)	i	i	i	i	i	·	·	·	·	·
CCOCCCn1c(=N)c(C(N)=S)cc2c(=O)n3cccc(C)c3nc21	i	i	-8.9*	i	i	·	·	·	·	i	TRPC4 spec 2=i;TRPC4 spec=i;HEK293 MPD ctr 2-1=26%*;HEK293 MPD ctr-1=-196%*;TRPC6 act conf=i
Cc1cc(Nc2cccc([N+](=O)[O-])c2)c2cccc(C)c2n1	i	i	-6.8*	i	i	·	·	·	·	i	TRPC4 spec 2=62%*;TRPC4 spec=-24%*;HEK293 MPD ctr 2-1=43%*;HEK293 MPD ctr-1=-444%*;TRPC6 act conf=i
CCN(CC)CCn1c(NC(=O)c2ccccc2O)nc2ccccc21	i	i	-12*	i	i	·	·	·	·	88%*	TRPC4 spec 2=20%*;TRPC4 spec=-26%*;HEK293 MPD ctr 2-1=3.5%*;HEK293 MPD ctr-1=-336%*;TRPC6 act conf=i
COc1cc(OC)c(N(C)C(=O)c2cc3c(s2)-c2ccccc2S(=O)(=O)C3)cc1Cl	i	i	i	i	i	·	·	·	·	·
O=C1C(NS(=O)(=O)c2ccc(Br)cc2)=C(N2CCCCC2)C(=O)c2ccccc21	i	i	-6.3*	i	i	i	i	-20%*	72%*	i	TRPC6 act conf=i
COc1ccc(OCCCC(=O)OC(C)C(=O)Nc2ccc(S(N)(=O)=O)cc2)cc1 (stereo not given)	i	i	i	i	i	·	·	·	·	·
COc1cccc(SCc2noc(C(=O)NC(C)C)c2C(=O)NC(C)C)c1	i	i	i	i	i	·	·	·	·	·
Cc1ccc(S(=O)(=O)NNc2nc3ccccc3nc2C(F)(F)F)cc1	i	i	-7*	i	i	·	·	·	·	i	TRPC4 spec 2=i;TRPC4 spec=i;HEK293 MPD ctr 2-1=i;HEK293 MPD ctr-1=i;TRPC6 act conf=i
Cc1ccc(C)c(CSc2nnc([C@@H](N)C(C)C)o2)c1	i	i	i	i	i	·	·	·	·	·
CCCn1c2c(c(=N)c3c1CCC3)CCC2	i	i	-8.1*	i	i	·	·	·	·	i	TRPC4 spec 2=78%*;TRPC4 spec=-28%*;HEK293 MPD ctr 2-1=12%*;HEK293 MPD ctr-1=-578%*;TRPC6 act conf=i
O=C(Nc1ccccc1-c1nnc(SCc2ccccc2Cl)o1)c1ccccc1	i	i	i	i	i	·	·	·	·	·
Cc1ccccc1Nc1c(-c2ccncc2)nc2ccc(Br)cn12	i	i	-7*	i	i	-131%*	i	-39%*	94%*	64%*	TRPC6 act conf=i
O=C(NCCN1CCOCC1)c1cccc(S(=O)(=O)NCc2ccccc2)c1	i	i	i	i	i	·	·	·	·	·
Cc1ccc(S(=O)(=O)N2CCC(=O)N(CCOC(=O)Nc3cccc(Cl)c3)CC2)cc1	i	i	-10*	16*	i	i	i	i	i	108%*	TRPC6 act conf=160%*
CSC(C1CCCC1)n1nnc2ccccc21 (stereo not given)	i	i	i	i	i	·	·	·	·	·
CN(C)CCCN(C(=O)c1ccc(C(=O)c2ccccc2)cc1)c1nc2c(F)cccc2s1	i	i	-6.2*	i	i	i	i	i	82%*	60%*	TRPC6 act conf=i
CC1(C)CC(=O)C(C=NCCc2ccc(O)cc2)=C(O)C1	i	i	i	i	i	·	·	·	·	·
Cc1ccc(S(=O)(=O)Nc2nc3ccccc3nc2NCC2CCCO2)c(C)c1 (stereo not given)	i	i	i	14*	i	i	i	i	i	i	TRPC6 act conf=i
Cc1nccn1CCc1n[nH]c(=S)n1Cc1ccccc1	i	i	-6.5*	i	i	i	i	i	i	69%*	TRPC6 act conf=i
COc1ccc(C(=O)NNC(=O)c2ccc(C(C)(C)C)cc2)cc1	i	i	i	i	i	·	·	·	·	·
CCOC(=O)C(C)Oc1ncnc2cccc(F)c12 (stereo not given)	i	i	i	i	i	·	·	·	·	·
SMILES	TRPC4 inh	TRPC4 agonist	TRPC6 inh	TRPC6 activator	TRPC4 potent	HEK293 MPD ctr-2	HEK293 MPD ctr 2-2	TRPC4/MOR mod	TRPC4/MOR inh 2	TRPC6 block conf	others
COC(=O)c1ccccc1NS(=O)(=O)c1c(C)noc1C	i	i	i	i	i	·	·	·	·	·
CS(=O)c1ccccc1-c1nc(-c2ccc(Cl)cc2)no1 (stereo not given)	i	i	i	i	i	·	·	·	·	·
CCOc1cc(CN2CCCCC2)ccc1OC	i	i	i	i	i	·	·	·	·	·
O=C(Nc1ccccc1)NC1CCN(Cc2c(F)cccc2Cl)CC1	i	i	i	i	i	·	·	·	·	·
CCOc1cc(N2CCOCC2)c(OCC)cc1NC(=O)CN1C(=O)C2CC=CCC2C1=O (stereo not given)	i	i	i	i	i	·	·	·	·	·
COC(=O)CSc1nc(-c2ccccc2)c2c(c1C#N)CCCC2	i	i	i	i	i	·	·	·	·	·
c1ccc(CN2CCN(Cc3nnc(-c4ccccc4)o3)CC2)cc1	i	i	-5.6*	i	i	i	66%*	11%*	i	64%*

Compound activity as filed in PubChem BioAssay.
